Assay [1] has as its target Receptor-type tyrosine-protein phosphatase F (Homo sapiens, UniProt P10586). As to the kind of experiment: Concentration required for 50% Inhibition of activity against Protein-tyrosine phosphatase Lar. The gist of the method: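 Yersinia PTPase and LAR, commercial enzymes. p-NPP at 2.5 mM; 1 mM EDTA, 100 mM NaCl, 100 mM acetate pH 5.5, 10% DMSO, 25 °C. Initial rates taken from hydrolysis followed at 420 nm, 10–120 s after mixing. IC50 obtained by Dixon analysis.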

The target in assay [2] is T1, Tyrosine-protein phosphatase non-receptor type 1 (Homo sapiens, UniProt P18031).
T1 sequence (P18031 whole entry): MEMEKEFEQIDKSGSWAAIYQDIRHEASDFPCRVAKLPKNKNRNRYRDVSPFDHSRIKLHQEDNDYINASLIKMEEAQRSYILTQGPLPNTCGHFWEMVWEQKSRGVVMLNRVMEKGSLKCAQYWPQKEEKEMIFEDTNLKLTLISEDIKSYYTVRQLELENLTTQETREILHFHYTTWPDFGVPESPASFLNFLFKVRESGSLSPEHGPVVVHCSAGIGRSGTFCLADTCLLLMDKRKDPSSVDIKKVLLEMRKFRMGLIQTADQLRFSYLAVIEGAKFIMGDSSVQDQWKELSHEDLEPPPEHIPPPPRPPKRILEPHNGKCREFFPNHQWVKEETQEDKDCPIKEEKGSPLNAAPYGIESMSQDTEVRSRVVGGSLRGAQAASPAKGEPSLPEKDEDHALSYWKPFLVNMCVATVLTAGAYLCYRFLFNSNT
Nature of the assay: Concentration required for 50% Inhibition of activity against Protein Tyrosine Phosphatases 1B.

SMILES strings stand for the structures.

Sequence of Receptor-type tyrosine-protein phosphatase F (P10586 whole entry): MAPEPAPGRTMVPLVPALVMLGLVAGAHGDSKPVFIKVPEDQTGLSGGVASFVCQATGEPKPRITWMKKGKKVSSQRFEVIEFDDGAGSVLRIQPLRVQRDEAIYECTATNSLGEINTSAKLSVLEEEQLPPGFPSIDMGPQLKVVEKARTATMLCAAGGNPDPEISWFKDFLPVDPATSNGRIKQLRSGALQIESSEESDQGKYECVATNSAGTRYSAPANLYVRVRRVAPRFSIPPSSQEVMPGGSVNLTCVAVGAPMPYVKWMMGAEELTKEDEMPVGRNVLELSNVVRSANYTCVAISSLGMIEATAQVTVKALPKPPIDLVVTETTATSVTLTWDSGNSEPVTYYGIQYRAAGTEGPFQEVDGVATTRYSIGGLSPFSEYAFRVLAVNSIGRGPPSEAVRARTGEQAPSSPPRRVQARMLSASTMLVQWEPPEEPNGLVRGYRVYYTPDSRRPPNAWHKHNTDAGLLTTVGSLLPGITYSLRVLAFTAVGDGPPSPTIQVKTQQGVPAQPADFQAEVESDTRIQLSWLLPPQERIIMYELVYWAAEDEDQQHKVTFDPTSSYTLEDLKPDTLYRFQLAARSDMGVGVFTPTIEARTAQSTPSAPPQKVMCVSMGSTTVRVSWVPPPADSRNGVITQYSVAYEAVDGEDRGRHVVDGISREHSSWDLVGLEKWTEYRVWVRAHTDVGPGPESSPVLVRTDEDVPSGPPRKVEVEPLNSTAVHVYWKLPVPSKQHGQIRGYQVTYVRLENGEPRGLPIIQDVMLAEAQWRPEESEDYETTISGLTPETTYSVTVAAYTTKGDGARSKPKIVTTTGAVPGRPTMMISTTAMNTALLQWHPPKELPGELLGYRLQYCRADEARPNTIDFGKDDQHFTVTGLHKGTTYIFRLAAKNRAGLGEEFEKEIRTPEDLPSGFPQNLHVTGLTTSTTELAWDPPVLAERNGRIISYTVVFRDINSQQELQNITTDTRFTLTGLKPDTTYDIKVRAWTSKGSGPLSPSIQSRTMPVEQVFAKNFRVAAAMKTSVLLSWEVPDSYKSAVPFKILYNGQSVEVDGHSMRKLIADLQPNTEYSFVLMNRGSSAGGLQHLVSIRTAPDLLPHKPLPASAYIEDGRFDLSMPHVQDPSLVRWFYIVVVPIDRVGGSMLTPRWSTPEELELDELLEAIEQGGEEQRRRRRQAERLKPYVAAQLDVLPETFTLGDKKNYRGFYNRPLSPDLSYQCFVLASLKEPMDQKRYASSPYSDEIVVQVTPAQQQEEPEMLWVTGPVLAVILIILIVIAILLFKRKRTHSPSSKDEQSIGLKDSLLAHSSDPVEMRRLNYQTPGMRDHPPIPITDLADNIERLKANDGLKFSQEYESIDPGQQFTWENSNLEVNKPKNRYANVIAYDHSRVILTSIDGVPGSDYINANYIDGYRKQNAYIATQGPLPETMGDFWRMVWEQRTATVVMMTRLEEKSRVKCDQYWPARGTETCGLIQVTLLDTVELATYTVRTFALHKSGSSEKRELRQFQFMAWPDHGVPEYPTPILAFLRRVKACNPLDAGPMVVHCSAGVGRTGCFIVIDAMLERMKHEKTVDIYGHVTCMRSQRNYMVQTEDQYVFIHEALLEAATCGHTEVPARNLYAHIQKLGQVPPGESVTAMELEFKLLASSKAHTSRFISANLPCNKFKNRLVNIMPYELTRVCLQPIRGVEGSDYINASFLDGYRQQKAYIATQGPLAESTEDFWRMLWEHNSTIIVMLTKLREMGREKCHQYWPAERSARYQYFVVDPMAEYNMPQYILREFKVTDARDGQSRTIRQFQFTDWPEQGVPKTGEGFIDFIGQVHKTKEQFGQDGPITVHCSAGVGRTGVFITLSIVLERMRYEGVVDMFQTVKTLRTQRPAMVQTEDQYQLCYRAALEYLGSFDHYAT

For `O=C(O)C(=O)c1ccc(OCc2cccc(COc3ccc(C(=O)C(=O)O)cc3)c2)cc1`, the 50% inhibitory concentration (IC50) was determined as 120 µM in assay [1] and 53 µM in assay [2]. Take `O=C(O)C(=O)c1ccc(OCc2ccc(COc3ccc(C(=O)C(=O)O)cc3)cc2)cc1`: the IC50 in assay [1] amounted to 250 µM; in assay [2] it was 2.7 µM.

`O=C(O)C(=O)c1ccc(O)cc1` came in with an IC50 in assay [1] of 2300 µM. As to `O=C(O)C(=O)c1ccc(OCc2cc(COc3ccc(C(=O)C(=O)O)cc3)cc(COc3ccc(C(=O)C(=O)O)cc3)c2)cc1`, the concentration for half-maximal inhibition (IC50) in assay [1] is 41 µM; in assay [2], 13 µM. Consider `O=C(O)C(=O)c1ccc(OCc2ccccc2COc2ccc(C(=O)C(=O)O)cc2)cc1`, for which the half-inhibitory concentration (IC50) in assay [1] came to 120 µM; in assay [2], 19 µM.

What is called IC50 is the midpoint of a concentration-inhibition curve. A high value points to weaker potency in that assay.

These data come from ChEMBL document CHEMBL1135588, “Divalent and trivalent alpha-ketocarboxylic acids as inhibitors of protein tyrosine phosphatases” (J Med Chem, 2002).
